High-throughput results deposited in PubChem by Broad Institute.
Many of the other results were omitted from the sample, so hits are more common in it than they were.
T_cruzi_HTS: inhibitors of intracellular Trypanosoma cruzi, primary screen, cell-based, plate reader, single point, set 2 | intracellular Trypanosoma cruzi in host cells | activity score (inhibition), % at 5.01 µM | 22,000 compounds, 4.9% hits | AID 651903, 2012; in the data active means activity score above about 55%;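 further: parasites and compound incubated about four days before reading; 0% = median of neutral control wells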
A1_apoptosis_2: A1 inhibitors via caspase activation, primary screen, cell-based, luminescence, HTS, two replicates; MEF A1-2A-BIM cells, caspase-Glo luminescence, 3 h; percent of clofoctol response, DMSO zero; caspase activation, % (no concentration beside the values); 24,000 tested, under 10 active; AID 2465, 2010; in the data active means caspase activation above about 5.9%
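system = A1-2A-BIM-expressing MEF cells | quantity = 2500 MEF cells/well | dosing = 50 nL compound per well, pinned | schedule = overnight cell settling, then 3 h compound exposure, 37 °C | signal = luminescence from DEVD-luciferin Caspase-Glo reagent, 1:1 in 50 mM HEPES, 1 h RT | read-out = Caspase-3/7 activation, seen as rise in luminescence signal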
INS-1E_ATP_HTS: protection of INS-1E cells from cytokine death, primary screen, ATP luminescence, single point. 20,000 compounds, 0.1% hits. protection from cytokine-induced ATP loss, % at 10 µM. INS-1E cytokine-induced death, 48 h; normalised: neutral wells 0, positive control 100. AID 488910, 2010;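 active means mean replicate protection from cytokine-induced ATP loss at least 50% and at least 75% of replicates each reaching 50%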
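Test system: INS-1E rat cells | Quantity: 8000 cells per well | Medium: Phenol-red-free RPMI with 5% fetal bovine serum | Reagent: Cytokine cocktail of IFN-γ, TNF-α and IL-1β | Doses: One compound concentration, pin transfer | Timing: 48 h co-treatment, 10 min post-lysis read | Technique: Luminescent ATP assay (CellTiter-Glo)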
* hit, by the source's call; x = no result shown.

SMILES T_cruzi_HTS A1_apoptosis_2 INS-1E_ATP_HTS
CC(C)NC(=O)Nc1cccc2c1O[C@@H](CN(C)C(=O)Nc1ccc(C(F)(F)F)cc1)[C@H](C)CN([C@H](C)CO)C2=O 2 x 4
C[C@@H]1CCCCO[C@H](CN(C)S(=O)(=O)c2cccs2)[C@@H](C)CN([C@H](C)CO)C(=O)c2cc(NC(=O)Nc3ccc(C(F)(F)F)cc3)ccc2O1 62* x -15
CC(C)NC(=O)Nc1ccc2c(c1)CC(=O)N([C@H](C)CO)C[C@@H](C)[C@@H](CN(C)Cc1ccncc1)O2 -8 0 2
C[C@@H]1CN([C@H](C)CO)C(=O)Cc2cc(NC(=O)Nc3cccc4ccccc34)ccc2O[C@H]1CN(C)Cc1ccc(Cl)c(Cl)c1 47 x 0
C[C@@H]1CN([C@@H](C)CO)C(=O)c2cccc(NC(=O)Nc3ccccc3)c2O[C@H]1CN(C)Cc1ccc(Oc2ccccc2)cc1 76* -1 -25
COc1ccc(NC(=O)N(C)C[C@H]2Oc3c(NC(=O)Nc4ccc5c(c4)OCO5)cccc3C(=O)N([C@H](C)CO)C[C@@H]2C)cc1 -9 -1 0
COc1ccc(NC(=O)Nc2ccc3c(c2)CC(=O)N([C@@H](C)CO)C[C@H](C)[C@H](CN(C)C(=O)Nc2ccc(F)cc2)O3)cc1 -12 1 2
C[C@H]1CN([C@@H](C)CO)C(=O)CCCn2nncc2CO[C@@H]1CN(C)Cc1ccc(C(F)(F)F)cc1 52 0 x
C[C@@H]1CN([C@H](C)CO)C(=O)c2cccc(NC(=O)c3nc4ccccc4s3)c2O[C@@H]1CN(C)Cc1ccc(Cl)c(Cl)c1 8 x -28
C[C@@H]1CN([C@H](C)CO)C(=O)c2cc(NS(C)(=O)=O)ccc2O[C@@H](C)CCCCO[C@H]1CN(C)Cc1ccncc1 x 0 x
C[C@H](CO)N1C[C@H](C)[C@@H](CN(C)C(=O)CCC(F)(F)F)OCCCC[C@H](C)Oc2ccc(NC(=O)c3ccncc3)cc2C1=O x 1 x
C[C@H](CO)N1C[C@H](C)[C@@H](CN(C)S(=O)(=O)c2ccccc2)Oc2c(NC(=O)C3CCCCC3)cccc2C1=O 4 0 3
COc1ccc(CN(C)C[C@@H]2Oc3ccc(NS(=O)(=O)c4ccc(C)cc4)cc3CC(=O)N([C@@H](C)CO)C[C@@H]2C)cc1 46 0 -1
COc1ccc(CN(C)C[C@@H]2Oc3c(NC(=O)Nc4ccc(C(F)(F)F)cc4)cccc3C(=O)N([C@H](C)CO)C[C@@H]2C)cc1 81* -2 -36
C[C@H](CO)N1C[C@H](C)[C@H](CN(C)S(=O)(=O)c2ccc(F)cc2)Oc2c(NS(=O)(=O)c3ccc(F)cc3)cccc2C1=O 61* 1 -5
COc1ccc(S(=O)(=O)Nc2ccc3c(c2)C(=O)N([C@@H](C)CO)C[C@@H](C)[C@@H](CN(C)C(=O)NC(C)C)OCCCC[C@@H](C)O3)cc1 x 0 x
C[C@H]1CN([C@@H](C)CO)C(=O)c2cc(NS(=O)(=O)c3ccc(F)cc3)ccc2O[C@H]1CN(C)Cc1ccc(C(F)(F)F)cc1 55* x x
C[C@@H]1CCCCO[C@@H](CN(C)C(=O)Nc2ccc(F)cc2)[C@H](C)CN([C@@H](C)CO)C(=O)c2cc(NS(=O)(=O)c3cn(C)cn3)ccc2O1 x 0 x
C[C@@H]1CN([C@@H](C)CO)C(=O)Cc2cc(NC(=O)Nc3ccc(F)cc3)ccc2O[C@@H]1CN(C)Cc1ccncc1 15 0 2
C[C@H](CO)N1C[C@H](C)[C@@H](CN(C)Cc2ccc(C(=O)Nc3ccccc3N)cc2)Oc2ccc(NC(=O)Nc3ccc(F)cc3)cc2CC1=O x 0 x
COc1ccc(S(=O)(=O)Nc2ccc3c(c2)C(=O)N([C@H](C)CO)C[C@H](C)[C@H](CN(C)S(=O)(=O)c2ccc(OC)cc2)OCCCC[C@@H](C)O3)cc1 12 x 3
C[C@@H]1CN([C@H](C)CO)C(=O)c2cccc(NC(=O)NC3CCCCC3)c2O[C@H]1CN(C)Cc1ccc(Oc2ccccc2)cc1 61* x -38
Cc1ccc(S(=O)(=O)Nc2ccc3c(c2)C(=O)N([C@@H](C)CO)C[C@H](C)[C@@H](CN(C)Cc2ccc(Cl)c(Cl)c2)OCCCC[C@@H](C)O3)cc1 x 0 x
C[C@H](CO)N1C[C@H](C)[C@H](CN(C)C(=O)NC2CCCCC2)Oc2ccc(NC(=O)Cn3cnnn3)cc2CC1=O -3 1 -4
Cc1ccc(S(=O)(=O)Nc2ccc3c(c2)CC(=O)N([C@H](C)CO)C[C@H](C)[C@H](CN(C)Cc2ccc(-c4ccccc4)cc2)O3)cc1 8 x -4
SMILES T_cruzi_HTS A1_apoptosis_2 INS-1E_ATP_HTS
Cn1cc(/C=N/NC(=O)CCCCCCC(=O)Nc2ccccc2O)c2ccccc21 17 3 9
C[C@H](CO)N1C[C@H](C)[C@H](CN(C)S(=O)(=O)c2ccc(F)cc2)Oc2ncc(-c3cccc(F)c3)cc2C1=O 28 0 x
CC(C)NC(=O)Nc1cccc2c1O[C@H](CN(C)Cc1ccc(C(=O)Nc3ccccc3N)cc1)[C@H](C)CN([C@H](C)CO)C2=O 51 0 -5
COc1ccc(NC(=O)Nc2cccc3c2O[C@H](CN(C)C(=O)Nc2ccc(C(F)(F)F)cc2)[C@H](C)CN([C@H](C)CO)C3=O)cc1 1 -1 3
C[C@H]1CN([C@@H](C)CO)C(=O)c2cccc(NC(=O)c3ccncc3)c2O[C@@H]1CN(C)Cc1ccc(-c2ccccc2)cc1 79* x -16
O=C1O[C@@H](c2ccccc2)[C@@H](c2ccccc2)N2[C@@H](c3ccc(O)cc3)[C@]3(C(=O)Nc4ccc(C#CCCO)cc43)[C@@H](C(=O)N3CCN(c4ncccn4)CC3)[C@H]12 x 0 x
COc1ccc(S(=O)(=O)N(C)C[C@H]2Oc3ccc(NS(=O)(=O)c4ccc(C)cc4)cc3CC(=O)N([C@@H](C)CO)C[C@H]2C)cc1 53 x 0
C[C@H](CO)N1C[C@H](C)[C@H](CN(C)Cc2ccc(C(=O)Nc3ccccc3N)cc2)Oc2ccc(NC(=O)Cc3ccccc3)cc2CC1=O 64* x 45
C[C@H](CO)N1C[C@H](C)[C@H](CN(C)Cc2ccc(Cl)c(Cl)c2)Oc2ccc(NC(=O)Nc3ccccc3)cc2CC1=O 75* 1 -34
CNC[C@@H]1Oc2c(NC(=O)c3ccc(-c4nccs4)cc3)cccc2C(=O)N([C@H](C)CO)C[C@H]1C -11 0 -2
C[C@H]1CN([C@@H](C)CO)C(=O)Cc2cc(NC(=O)Nc3cccc4ccccc34)ccc2O[C@@H]1CN(C)Cc1ccc(Cl)c(Cl)c1 60* x -22
C[C@H](CO)N1C[C@H](C)[C@@H](CN(C)Cc2ccc(C(=O)Nc3ccccc3N)cc2)Oc2c(NC(=O)Nc3ccccc3)cccc2C1=O 61* x 6
Cc1ccc(S(=O)(=O)N(C)C[C@@H]2OCCCC[C@H](C)Oc3ccc(NS(C)(=O)=O)cc3C(=O)N([C@@H](C)CO)C[C@H]2C)cc1 x 0 x
Cc1ccc(S(=O)(=O)N(C)C[C@H]2OCCCC[C@@H](C)Oc3ccc(NS(=O)(=O)c4ccc(Cl)cc4)cc3C(=O)N([C@H](C)CO)C[C@@H]2C)cc1 64* x -10
